Screens: PubChem, The Scripps Research Institute Molecular Screening Center
M4 PAM – potentiates acetylcholine response at human M4 receptor; P08173; CHO-K1 hM4/Gqi5, Fluo-8 calcium fluorescence, ACh EC20; 0% = ACh EC20, 100% = maximal ACh; activation, % at 3 µM; 360,000 compounds, 0.4% hits; AID 624126;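 active means activation above its plate's cutoff, the mean activation of sample wells plus 3 SD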
Target sequence (P08173 whole entry, looked up): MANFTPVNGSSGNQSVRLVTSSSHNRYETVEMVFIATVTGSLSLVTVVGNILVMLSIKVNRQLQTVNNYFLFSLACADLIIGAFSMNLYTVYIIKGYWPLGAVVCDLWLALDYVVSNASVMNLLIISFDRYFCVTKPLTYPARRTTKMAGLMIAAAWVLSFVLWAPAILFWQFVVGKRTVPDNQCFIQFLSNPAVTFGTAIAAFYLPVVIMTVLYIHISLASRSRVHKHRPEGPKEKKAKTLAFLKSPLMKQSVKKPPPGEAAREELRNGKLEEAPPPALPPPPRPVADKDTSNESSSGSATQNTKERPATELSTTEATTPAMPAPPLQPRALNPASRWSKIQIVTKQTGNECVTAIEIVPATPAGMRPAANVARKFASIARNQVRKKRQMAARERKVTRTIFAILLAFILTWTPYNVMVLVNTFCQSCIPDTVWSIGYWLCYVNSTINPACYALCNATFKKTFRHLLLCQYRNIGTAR
CHRM5 agonist – agonists of human muscarinic M5 receptor (CHRM5); P08912; CHO-K1 hM5 cells, Fluo-8 calcium fluorescence; 0% DMSO wells, 100% maximal acetylcholine response; activation, % at 3 µM; 360,000 compounds, 0.19% hits; AID 624037;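 active means activation above the run's mean over test compounds plus 3 SD, cut at about 23% in these data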;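 further: signal is peak over basal fluorescence ratio across the kinetic read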
M4 ag – CHRM4 agonism in calcium assay; activation, % at 3 µM; 360,000 compounds, 0.14% hits; AID 624127; CHO-K1 hM4/Gqi5, Fluo-8 calcium fluorescence; vehicle 0%, full acetylcholine response 100%; P08173;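 active means activation above the run mean over all test wells plus 3 SD, cut at about 32% in these data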;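 further: peak over basal fluorescence ratio per well then scaled between controls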
CHRM5 PAM – positive allosteric modulators of human muscarinic M5 receptor; P08912; CHO-K1 hM5, Fluo-8 calcium, ACh EC20 PAM; 0% = ACh EC20, 100% = ACh EC100; activation, % at 3 µM; 360,000 compounds, 0.3% hits; AID 624038;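 active means activation above the run cutoff, the mean activation of all test compounds plus 3 SD, cut at about 18% in these data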
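Replicates: One well per compound, no replicates | System: Human M5 receptor in CHO-K1 cells | Benchmarks: Low control EC20 acetylcholine (0%), high control EC100 acetylcholine (100%) | Probe or stimulus: Acetylcholine, EC20 level | Times: Fluo-8 loading 80 min at 37 °C plus 30 min room temperature | Signal: Intracellular calcium via Fluo-8 fluorescence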
M4 antag – blocks acetylcholine activation of human M4 receptor | 360,000 compounds, 0.73% hits | inhibition, % at 3 µM | AID 624125 | P08173 | CHO-hM4 cells, ACh EC80, Fluo-8 calcium fluorescence;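 active means inhibition above its plate's cutoff, the mean inhibition of sample wells plus 3 SD, cut at about 27% in these data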
CHRM5 antagonist – blocks acetylcholine activation of human M5 receptor; CHO-hM5 cells, Fluo-8 calcium fluorescence, ACh EC80; 360,000 compounds, 0.59% hits; P08912; inhibition, % at 3 µM; AID 624040;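 active means inhibition above a per-plate cutoff, the mean of that plate's test compounds plus 3 SD, cut at about 27% in these data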
Large screens that a line does not name were inactive; ! = a repeat was not active. Rows were chosen to be rich in hits. Some 1.9% of all compounds tested hit in one or more screens of this group.

CCN(Cc1ccc(OC)c(F)c1)C(C)C(=O)Nc1ccc(S(=O)(=O)N2CCCC2)cc1 (stereo unspecified)	none
COc1ccccc1Cc1nc(-c2ccncc2)no1	none
c1ccc2c(Nc3ccc4c(c3)OCCO4)c3c(nc2c1)CCCC3	CHRM5 antagonist 44
Cc1ccc(O)c(C(=O)c2cnc3c(c2)c(=O)n(C)c(=O)n3C)c1	none
CCN(CC)CCCN(C(=O)c1ccc(OC)cc1)c1nc(-c2ccc(OC)cc2)cs1	M4 PAM 49, M4 antag 29
COCCNCC(=O)N1c2ccccc2Sc2ccccc21	M4 antag 31, CHRM5 antagonist 57
CCCCOc1ccc(C(=O)O)cc1	none
CCCCC(=O)Nc1c(-c2cccc(OC)c2)c(=O)c2ccccc2n1C	none
N#C/C(C(=O)Nc1ccc(Cl)cc1)=C(/S)Nc1ccccc1	none
CC(=O)OCCCCCCCCCCC[N+]1(C)CCCCC1	M4 antag 56
COC(=O)c1cc2ccccc2n1S(=O)(=O)c1ccccc1	none
Cc1cc2cc(CNC(=O)c3ccc(S(=O)(=O)N4CCCC4)cc3)ccc2n1C	M4 antag 35.0
COc1ccc(S(=O)(=O)N2CCOC23CCN(S(=O)(=O)c2ccc(F)cc2)CC3)cc1	M4 antag 29.1
CC(=O)Nc1ccc(NC(=O)c2nc(S(=O)(=O)Cc3cccc(C)c3)ncc2Cl)cc1	none
O=C(c1ccco1)N1CCN(C(=O)c2ccc(Br)o2)CC1	none
CCc1nc2ccc(C(=O)NCCN3CCNC3=O)cn2c1N(C)CCC(C)C	none
O=C(NCCc1ccccc1)c1cccc(NC(=O)C2CCCC2)c1	none
O=[N+]([O-])c1ccc(C[n+]2cccc3c4ccccc4ccc32)cc1	none
Cn1c(NCCc2ccncc2)nc2cc(-c3ccsc3)sc2c1=O	none
CCN(CC)c1ccc(C=Nc2cc(C)ccc2C)c(O)c1	M4 PAM 25
COc1cc(C=C2C(=O)OC(C)(C)OC2=O)cc(Cl)c1OCC(=O)Nc1ccccc1	none
CC1(C(=O)Nc2ccc(Cl)cc2)Cc2c(-c3ccc4c(c3)OCO4)ccnc2O1 (stereo unspecified)	none
C=C(C)CSc1nncn1/N=C/c1ccc(OC)cc1	M4 PAM 30.4
CCN(CC)CCNC(=O)c1ccc(NC(=O)c2ccc(S(=O)(=O)N3CCCCCC3)cc2)cc1	none
COc1ccc(C)c2sc(NC(=O)C3=COCCO3)nc12	M4 PAM 36
COc1ccc(N(C(=O)c2ccncc2)S(=O)(=O)c2cccc([N+](=O)[O-])c2)cc1	none
CCCC(=O)Nc1cc2c3c(c1)CCN3C(=O)CC2	none
CC1=NNC(=O)C1Oc1ccccc1 (stereo unspecified)	none
CC(=O)[C@@]1(O)CCC2C3C=CC4=CC(=O)CC[C@]4(C)C3CC[C@@]21C (stereo partly specified)	none
O=C(Cn1nc([N+](=O)[O-])nc1Br)NC(c1ccccc1)c1ccccc1	M4 antag 30.0
Cc1ccc(C)c(OCc2cc(C(=O)N(C)Cc3nccs3)no2)c1	CHRM5 antagonist 28.4
CN(C)S(=O)(=O)c1cccc(NC(=O)c2ccc(COc3ccccc3)cc2)c1	CHRM5 antagonist 27
CCOC(=O)/C(=C/C=C1\Sc2cc(OCC)c(OCC)cc2N1CC)C(C)=O	CHRM5 agonist 147.3, CHRM5 antagonist 36.2
CCOc1ccc(NC(=O)C2CCN(C(=O)C3CC(=O)N(c4ccc(C)cc4)C3)CC2)cc1 (stereo unspecified)	M4 PAM 19
C(=C\c1ccccc1)/CN1CCN(C(c2ccccc2)c2nnnn2-c2ccc3c(c2)OCCO3)CC1 (stereo unspecified)	M4 antag 32, CHRM5 antagonist 75
O=C(NCc1nnc(SC/C=C/c2ccccc2)o1)c1ccco1	none
COc1cc(-c2noc(C)c2C(=O)NCCCn2ccnc2)cc(OC)c1OC	none
COc1cc2c(cc1OC)CN(C(=O)C1CCN(S(=O)(=O)c3ccccc3F)CC1)CC2	none
CCOc1ccc(/C=N/OCC(=O)Nc2ccc3c(c2)OCO3)cc1	none
COC(=O)CCC(=O)N1CCC(Oc2cccc(C(=O)NCc3ccccn3)c2)CC1	none
Cc1ccc2c(c1C)NC(C(=O)O)C1CC=CC21 (stereo unspecified)	none
CCCOc1ccc(C(=O)NCCCn2ccnc2)cc1	none
COC(=O)c1ccc(CN2CCN(C3CCCCC3)C(CCO)C2)cc1 (stereo unspecified)	M4 antag 60.5
COC(=O)C1(C(=O)OC)C[C@H](c2ccc(OC)cc2)N(Cc2ccccc2OC)[C@@H]1c1cccs1	none
Cn1c(=O)c(C(=O)COc2ccc(C#N)cc2)c(N)n(Cc2ccccc2)c1=O	CHRM5 agonist 38
CC(=O)c1cnc(N2CCCCC2)nc1C	CHRM5 PAM 18, M4 antag 31
O=C(N/N=C/c1ccncc1)c1nc(-c2ccccc2)n2c1CCCCC2	M4 antag 29
O=C1C=CC2(O[C@H](c3ccccc3)[C@@H](c3ccccc3)O2)[C@H](Sc2ccccc2O)C1	M4 antag 57
CCSC(=O)N=Nc1ccc(O)cc1	none
CC1=NN(C(=O)CSCc2ccccc2)C(O)(c2ccc(Cl)cc2)C1 (stereo unspecified)	none
Cc1cc(C(=O)CN2C(=O)CCC2=O)c(C)n1Cc1ccccc1	M4 PAM 18.1
NS(=O)(=O)c1cccc(NC(=O)c2cccs2)c1	none
COc1ccc(CCN(Cc2cc3cccc(C)c3[nH]c2=O)C(=O)NC2CCCCC2)cc1OC	M4 antag 31.4
CO/N=C/CC(=O)c1cnc(-c2ccc(Cl)cc2)s1	none
COc1ccc(CNC(=O)c2sc(=O)n(Cc3ccc(-c4ccccc4)cc3)c2C)cc1OC	CHRM5 antagonist 30
CCOC(=O)C1(Cc2ccc(OC)cc2)CCN(S(C)(=O)=O)CC1	none
Cc1ccc(-n2nnnc2CNC(=O)c2ccc(Br)o2)cc1C	none
O=C(CSc1nc2ccccc2c(=O)n1-c1ccc(F)cc1)Nc1cc(S(=O)(=O)N2CCOCC2)ccc1Cl	M4 antag 29.9
Cc1n(Cc2ccccc2)c2ccccc2[n+]1Cc1ccccc1	CHRM5 antagonist 28
CCN(CC)c1ccc(/C=C(/C#N)C(=O)NC(C)C)o1	none
CC(C)(O)C#Cc1ccc(CN2CCCC(CNC(=O)c3ccco3)C2)cc1 (stereo unspecified)	none
O=S(=O)(C/C(=C/CO)S(=O)(=O)c1ccccc1)c1ccccc1	M4 antag 30
COc1cc(NC(=O)c2ccc(F)cc2)c(OC)cc1Cl	none
COCC1CCCCN1C(=O)c1cc(COc2ccc3ncccc3c2)on1 (stereo unspecified)	M4 ag 32, M4 antag 34, CHRM5 antagonist 39
CC(C)c1nc(SCC(=O)Nc2ccc(N(C)C)cc2)c2ccccc2n1	none
CC1CC2C3CCC4=CC(=O)C=CC4(C)C3(F)C(O)CC2(C)C1(O)C(=O)CO (stereo unspecified)	none
CCOC(=O)N1CCN(C(=O)CSCC(=O)Nc2nc(-c3ccc(OC)cc3)cs2)CC1	none
CC(=O)SC1CC(=O)N(c2c(C)cccc2C)C1=O (stereo unspecified)	CHRM5 PAM 20.8
Cc1ccc(-c2csc(NC(=O)c3ccco3)n2)cc1C	CHRM5 agonist 26
O=S(=O)(NCCC1=CCCCC1)c1ccc(OC(F)(F)F)cc1	none
